Results on three molecules are retold here after ChEMBL document CHEMBL4052759, “Discovery of DS79182026: A potent orally active hepcidin production inhibitor” (Bioorg Med Chem Lett, 2017).

As usually defined, the Tmax is the time from dosing to the highest level. As usually defined, the inhibition is the drop in the measured response relative to a control, in per cent. What is called Cmax is the maximum level reached in the sampled fluid or tissue. In general, IC50 refers to the midpoint of a concentration-inhibition curve. For orientation: AUC means the area under the concentration-time curve, a measure of exposure. Read a low AUC as less exposure. A word on the logD: it is lipophilicity at a set pH, counting ionised and neutral species. Read a low logD as lower lipophilicity.

The nature of data set [1]: Metabolic stability in mouse liver microsomes assessed as parent compound remaining at 1 uM after 0.5 hrs by LC-MS/MS analysis. The following applies: read-out: Stability. In kind it is ADME, microsome.
Data set [2] is described as follows: Tmax in C57BL/6J mouse at 30 mg/kg, po by LC-MS/MS analysis. In kind it is ADME, organism-based. To be noted: in vivo.
Data set [3] deals with Mitogen-activated protein kinase kinase kinase kinase 4 (Homo sapiens) (UniProt O95819). The data set is described as follows: Inhibition of HGK (unknown origin) at 0.078 uM relative to control.
Chain of Mitogen-activated protein kinase kinase kinase kinase 4 (Homo sapiens) (O95819 2-1239 limits assumed): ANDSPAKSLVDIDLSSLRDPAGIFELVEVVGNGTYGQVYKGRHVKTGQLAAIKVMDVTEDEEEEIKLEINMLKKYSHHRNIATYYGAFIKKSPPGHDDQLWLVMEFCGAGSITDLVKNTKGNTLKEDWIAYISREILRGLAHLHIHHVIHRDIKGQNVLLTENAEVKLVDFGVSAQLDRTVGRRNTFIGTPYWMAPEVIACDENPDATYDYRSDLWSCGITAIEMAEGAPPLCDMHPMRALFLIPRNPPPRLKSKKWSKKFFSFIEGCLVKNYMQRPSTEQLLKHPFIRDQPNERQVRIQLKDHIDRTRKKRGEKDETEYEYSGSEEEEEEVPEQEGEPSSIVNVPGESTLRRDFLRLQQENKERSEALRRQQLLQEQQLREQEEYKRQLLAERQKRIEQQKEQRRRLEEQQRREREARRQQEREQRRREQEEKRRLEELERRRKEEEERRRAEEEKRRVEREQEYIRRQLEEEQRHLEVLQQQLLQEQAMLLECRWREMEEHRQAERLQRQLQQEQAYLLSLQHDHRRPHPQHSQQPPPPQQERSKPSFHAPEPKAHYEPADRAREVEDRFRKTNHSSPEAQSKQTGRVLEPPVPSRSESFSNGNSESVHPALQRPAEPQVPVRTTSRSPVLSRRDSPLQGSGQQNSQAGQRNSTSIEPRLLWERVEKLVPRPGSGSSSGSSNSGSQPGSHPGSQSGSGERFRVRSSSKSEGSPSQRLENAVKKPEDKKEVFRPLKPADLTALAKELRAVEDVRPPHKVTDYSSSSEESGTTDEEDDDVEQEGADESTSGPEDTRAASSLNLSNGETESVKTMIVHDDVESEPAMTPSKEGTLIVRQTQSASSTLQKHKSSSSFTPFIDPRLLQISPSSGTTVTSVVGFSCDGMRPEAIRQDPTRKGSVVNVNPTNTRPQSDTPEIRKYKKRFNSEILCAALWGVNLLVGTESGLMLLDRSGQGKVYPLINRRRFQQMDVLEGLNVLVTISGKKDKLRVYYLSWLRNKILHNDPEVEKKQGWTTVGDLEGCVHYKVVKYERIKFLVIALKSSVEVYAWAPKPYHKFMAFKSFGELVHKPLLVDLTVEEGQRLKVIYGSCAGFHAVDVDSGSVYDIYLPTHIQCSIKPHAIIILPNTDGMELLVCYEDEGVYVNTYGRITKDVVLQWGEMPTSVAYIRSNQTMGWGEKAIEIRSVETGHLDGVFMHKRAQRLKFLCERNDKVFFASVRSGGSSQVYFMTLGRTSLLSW
Data set [4] can be described thus: Cmax in C57BL/6J mouse at 30 mg/kg, po by LC-MS/MS analysis. In kind it is ADME, organism-based. Also on record: dose 30 mg/kg, route oral. The following applies: in vivo.
A further data set relates to HepG2. The data set is described as follows: Inhibition of human recombinant BMP6-stimulated hepcidin mRNA expression in human HepG2 cells after 6 hrs by qRT-PCR analysis. The class given is functional, cell-based. To be noted: HepG2, 6 h.
For data set [5], the target named is Tyrosine-protein kinase SYK (Homo sapiens) (UniProt P43405). Briefly: Inhibition of SYK (unknown origin) at 0.078 uM relative to control.
Data set [6] is described as follows: AUC in C57BL/6J mouse at 30 mg/kg, po by LC-MS/MS analysis. The class given is ADME, organism-based. To be noted: in vivo.
Data set [7] can be described thus: Lipophilicity, log D of the compound. The following applies: octanol/water. In kind it is physicochemical.
In a further data set the test system is Mus musculus. The data set is described as follows: Antiinflammatory activity in C57BL/6J mouse assessed as reduction in recombinant mouse IL-6 induced serum hepcidin level at 30 mg/kg, po pretreated for 30 mins followed by IL-6 challenge measured after 4 hrs by LC-MS/MS analysis. The class given is functional, organism-based. In outline:
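9-week-old male C57BL/6J mice were dosed orally at 30 mg/kg (0.5% methylcellulose suspension, n = 4) 30 min before intravenous mouse IL-6. Blood was taken 4 h after IL-6 and serum hepcidin was measured. Groups were compared by t-test against saline-treated and 0.5% MC vehicle-treated groups.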

Data set [8] addresses MAP kinase-interacting serine/threonine-protein kinase 1 (Homo sapiens) (UniProt Q9BUB5). Briefly: Inhibition of MNK1 (unknown origin) at 0.49 uM relative to control.
For data set [9], the target named is Homeodomain-interacting protein kinase 4 (Homo sapiens) (UniProt Q8NE63). Briefly: Inhibition of HIPK4 (unknown origin) at 0.49 uM relative to control.
Data set [10] concerns the target Cyclin-dependent kinase 1/cyclin B1 (Homo sapiens) (UniProt P06493+P14635). The data set is described as follows: Inhibition of CDK1/CyclinB (unknown origin) at 0.49 uM relative to control. In kind it is protein-complex assay.
Data set [11] has as its target Serine/threonine-protein kinase PAK 2 (Homo sapiens) (UniProt Q13177). Briefly: Inhibition of PAK2 (unknown origin) at 0.49 uM relative to control.
The target of data set [12] is Fibroblast growth factor receptor 3 (Homo sapiens) (UniProt P22607). Briefly: Inhibition of FGFR3 (unknown origin) at 0.49 uM relative to control.
Chain of Fibroblast growth factor receptor 3 (Homo sapiens) (P22607 23-806 limits assumed): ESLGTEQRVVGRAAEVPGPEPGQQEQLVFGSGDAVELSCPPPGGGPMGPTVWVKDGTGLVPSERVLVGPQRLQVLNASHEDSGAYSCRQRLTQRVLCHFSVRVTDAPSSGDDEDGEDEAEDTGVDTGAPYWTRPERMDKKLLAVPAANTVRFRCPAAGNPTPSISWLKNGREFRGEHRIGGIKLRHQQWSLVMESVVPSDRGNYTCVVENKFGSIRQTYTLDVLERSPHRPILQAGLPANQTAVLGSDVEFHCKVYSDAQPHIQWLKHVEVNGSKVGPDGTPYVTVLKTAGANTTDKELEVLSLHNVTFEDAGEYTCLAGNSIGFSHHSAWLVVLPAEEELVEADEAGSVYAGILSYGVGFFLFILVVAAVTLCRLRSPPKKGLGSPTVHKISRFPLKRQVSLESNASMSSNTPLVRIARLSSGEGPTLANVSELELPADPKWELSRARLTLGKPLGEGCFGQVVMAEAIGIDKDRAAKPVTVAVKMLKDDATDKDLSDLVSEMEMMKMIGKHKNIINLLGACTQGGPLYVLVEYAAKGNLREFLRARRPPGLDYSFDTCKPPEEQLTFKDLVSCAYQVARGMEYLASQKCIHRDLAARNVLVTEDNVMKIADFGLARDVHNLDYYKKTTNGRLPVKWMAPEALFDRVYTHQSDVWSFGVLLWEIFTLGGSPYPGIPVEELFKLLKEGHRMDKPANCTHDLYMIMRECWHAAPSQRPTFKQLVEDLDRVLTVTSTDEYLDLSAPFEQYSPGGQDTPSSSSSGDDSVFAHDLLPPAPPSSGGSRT
Data set [13] deals with Homeodomain-interacting protein kinase 2 (Homo sapiens) (UniProt Q9H2X6). Briefly: Inhibition of HIPK2 (unknown origin) at 0.49 uM relative to control.
Data set [14] concerns the target MAP kinase-activated protein kinase 3 (Homo sapiens) (UniProt Q16644). Briefly: Inhibition of MAPKAPK3 (unknown origin) at 0.49 uM relative to control.
Data set [15] addresses Casein kinase I isoform delta (Homo sapiens) (UniProt P48730). Briefly: Inhibition of CK1-delta (unknown origin) at 0.49 uM relative to control.
The target in data set [16] is MAP kinase-activated protein kinase 2 (Homo sapiens) (UniProt P49137). Briefly: Inhibition of MAPKAPK2 (unknown origin) at 0.49 uM relative to control.
For data set [17], the target named is Calcium/calmodulin-dependent protein kinase type II subunit gamma (Homo sapiens) (UniProt Q13555). Briefly: Inhibition of CaMK2-gamma (unknown origin) at 0.49 uM relative to control.
The subject of data set [18] is Mitogen-activated protein kinase 14 (Homo sapiens), Q16539 [T106M]. Briefly: Inhibition of SAPK2a T106M mutant (unknown origin) at 0.45 uM relative to control.
For data set [19], the target named is Ephrin type-A receptor 2 (Homo sapiens) (UniProt P29317). Briefly: Inhibition of EPHA2 (unknown origin) at 0.45 uM relative to control.
Data set [20] concerns the target Casein kinase I isoform delta (Homo sapiens) (UniProt P48730). Briefly: Inhibition of CK1-delta (unknown origin) at 0.45 uM relative to control.
The target of data set [21] is RAC-beta serine/threonine-protein kinase (Homo sapiens) (UniProt P31751). Briefly: Inhibition of AKT2 (unknown origin) at 0.45 uM relative to control.
Chain of RAC-beta serine/threonine-protein kinase (Homo sapiens) (P31751 whole entry): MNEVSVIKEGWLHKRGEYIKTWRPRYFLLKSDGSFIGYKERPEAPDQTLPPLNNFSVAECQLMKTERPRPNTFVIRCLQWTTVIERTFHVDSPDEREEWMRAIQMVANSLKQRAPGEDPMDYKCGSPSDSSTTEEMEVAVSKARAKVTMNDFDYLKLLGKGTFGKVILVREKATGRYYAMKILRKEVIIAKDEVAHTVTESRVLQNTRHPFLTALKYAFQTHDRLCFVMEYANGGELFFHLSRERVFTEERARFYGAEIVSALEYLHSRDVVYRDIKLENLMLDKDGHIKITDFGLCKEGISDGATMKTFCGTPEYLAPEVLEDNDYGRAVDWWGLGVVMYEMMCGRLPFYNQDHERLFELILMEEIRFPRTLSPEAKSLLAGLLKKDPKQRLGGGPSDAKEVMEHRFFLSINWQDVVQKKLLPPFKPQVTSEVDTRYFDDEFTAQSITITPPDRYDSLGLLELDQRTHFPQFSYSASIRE
Data set [22] has as its target Dual specificity tyrosine-phosphorylation-regulated kinase 1A (Homo sapiens) (UniProt Q13627). Briefly: Inhibition of DYRK1a (unknown origin) at 0.45 uM relative to control.
The target of data set [23] is Tyrosine-protein kinase Fer (Homo sapiens) (UniProt P16591). The data set is described as follows: Inhibition of Fer (unknown origin) at 0.45 uM relative to control.
Data set [24] concerns the target T1, Protein kinase C zeta type (Homo sapiens) (UniProt Q05513).
T1 sequence (whole entry): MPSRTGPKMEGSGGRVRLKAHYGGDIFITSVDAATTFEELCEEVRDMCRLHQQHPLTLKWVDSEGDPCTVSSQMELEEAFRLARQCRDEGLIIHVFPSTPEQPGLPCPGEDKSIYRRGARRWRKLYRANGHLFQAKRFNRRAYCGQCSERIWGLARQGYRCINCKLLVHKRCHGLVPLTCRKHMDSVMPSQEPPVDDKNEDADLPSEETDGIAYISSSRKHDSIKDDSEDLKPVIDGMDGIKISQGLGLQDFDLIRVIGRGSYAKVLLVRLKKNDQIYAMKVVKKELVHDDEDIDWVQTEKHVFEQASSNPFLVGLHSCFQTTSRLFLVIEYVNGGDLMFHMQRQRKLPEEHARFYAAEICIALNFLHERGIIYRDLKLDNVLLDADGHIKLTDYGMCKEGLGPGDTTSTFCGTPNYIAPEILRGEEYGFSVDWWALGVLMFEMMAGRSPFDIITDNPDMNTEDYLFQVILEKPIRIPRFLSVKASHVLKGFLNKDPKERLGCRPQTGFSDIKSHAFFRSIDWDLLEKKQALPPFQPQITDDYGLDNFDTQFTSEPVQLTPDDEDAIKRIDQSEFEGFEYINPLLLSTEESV
Briefly: Inhibition of PKC-zeta (unknown origin) at 0.45 uM relative to control.

The target in data set [25] is Casein kinase I isoform gamma-1 (Homo sapiens) (UniProt Q9HCP0). Briefly: Inhibition of CK1-gamma1 (unknown origin) at 0.45 uM relative to control.
Chain of Casein kinase I isoform gamma-1 (Homo sapiens) (Q9HCP0 whole entry, looked up, canonical isoform): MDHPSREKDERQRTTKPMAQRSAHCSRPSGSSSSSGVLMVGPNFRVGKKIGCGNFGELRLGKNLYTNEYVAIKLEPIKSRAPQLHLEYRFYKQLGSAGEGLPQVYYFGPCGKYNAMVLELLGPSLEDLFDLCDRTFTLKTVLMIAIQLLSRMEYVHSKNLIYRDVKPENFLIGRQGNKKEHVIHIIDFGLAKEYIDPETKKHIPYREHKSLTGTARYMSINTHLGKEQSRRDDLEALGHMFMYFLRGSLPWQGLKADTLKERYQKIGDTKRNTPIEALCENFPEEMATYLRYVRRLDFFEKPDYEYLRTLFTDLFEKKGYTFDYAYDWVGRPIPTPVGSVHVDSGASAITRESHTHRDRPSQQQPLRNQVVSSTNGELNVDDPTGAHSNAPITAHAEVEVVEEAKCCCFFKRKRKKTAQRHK
The target of data set [26] is Ephrin type-A receptor 8 (Homo sapiens) (UniProt P29322). The data set is described as follows: Inhibition of EPHA8 (unknown origin) at 0.45 uM relative to control.
Data set [27] has as its target AMPK alpha2/beta1/gamma1 (Homo sapiens) (UniProt P54646+P54619+Q9Y478). Briefly: Inhibition of AMPK-alpha2/beta1/gamma1 (unknown origin) at 0.45 uM relative to control. In kind it is protein-complex assay.
Data set [28] deals with Tyrosine-protein kinase ITK/TSK (Homo sapiens) (UniProt Q08881). The data set is described as follows: Inhibition of ITK (unknown origin) at 0.45 uM relative to control.

Calls of active or inactive are those of the source. The rule behind the calls is not given here.

Chain of Casein kinase I isoform delta (Homo sapiens) (P48730 whole entry, looked up, canonical isoform): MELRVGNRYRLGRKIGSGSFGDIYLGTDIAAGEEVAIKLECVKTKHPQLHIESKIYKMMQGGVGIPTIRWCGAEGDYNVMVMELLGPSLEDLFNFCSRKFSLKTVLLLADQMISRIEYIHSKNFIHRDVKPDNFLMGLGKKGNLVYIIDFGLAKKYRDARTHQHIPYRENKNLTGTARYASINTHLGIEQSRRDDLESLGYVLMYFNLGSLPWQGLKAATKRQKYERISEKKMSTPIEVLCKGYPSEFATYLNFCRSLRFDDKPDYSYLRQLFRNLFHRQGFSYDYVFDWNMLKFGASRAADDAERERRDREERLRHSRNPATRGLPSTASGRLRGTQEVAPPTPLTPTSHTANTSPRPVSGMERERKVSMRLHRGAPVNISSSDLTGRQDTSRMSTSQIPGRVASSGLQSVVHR
Chain of MAP kinase-interacting serine/threonine-protein kinase 1 (Homo sapiens) (Q9BUB5 whole entry, looked up): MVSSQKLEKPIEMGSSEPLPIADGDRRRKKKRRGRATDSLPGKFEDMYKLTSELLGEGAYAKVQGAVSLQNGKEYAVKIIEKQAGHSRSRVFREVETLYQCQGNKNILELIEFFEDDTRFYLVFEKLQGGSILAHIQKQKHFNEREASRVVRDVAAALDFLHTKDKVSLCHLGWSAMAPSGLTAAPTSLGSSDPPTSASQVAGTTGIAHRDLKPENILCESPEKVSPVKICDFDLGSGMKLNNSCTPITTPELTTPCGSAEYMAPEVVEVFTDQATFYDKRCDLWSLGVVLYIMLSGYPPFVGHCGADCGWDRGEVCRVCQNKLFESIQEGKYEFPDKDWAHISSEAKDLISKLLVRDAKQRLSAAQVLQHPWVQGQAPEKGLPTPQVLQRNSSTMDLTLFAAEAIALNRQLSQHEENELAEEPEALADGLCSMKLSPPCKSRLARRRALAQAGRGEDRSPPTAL
Chain of Mitogen-activated protein kinase 14 (Homo sapiens), Q16539 [T106M] (Q16539 whole entry T106M): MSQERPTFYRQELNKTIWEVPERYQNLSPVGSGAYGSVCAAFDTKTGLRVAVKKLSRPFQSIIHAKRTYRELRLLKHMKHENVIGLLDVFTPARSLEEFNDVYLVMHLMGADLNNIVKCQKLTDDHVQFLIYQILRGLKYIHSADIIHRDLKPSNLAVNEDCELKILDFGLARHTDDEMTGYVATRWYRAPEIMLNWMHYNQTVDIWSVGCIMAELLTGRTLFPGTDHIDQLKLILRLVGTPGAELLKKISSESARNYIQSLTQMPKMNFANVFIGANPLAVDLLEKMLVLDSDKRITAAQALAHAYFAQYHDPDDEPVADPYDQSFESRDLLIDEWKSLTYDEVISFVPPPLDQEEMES
Chain of Serine/threonine-protein kinase PAK 2 (Homo sapiens) (Q13177 whole entry): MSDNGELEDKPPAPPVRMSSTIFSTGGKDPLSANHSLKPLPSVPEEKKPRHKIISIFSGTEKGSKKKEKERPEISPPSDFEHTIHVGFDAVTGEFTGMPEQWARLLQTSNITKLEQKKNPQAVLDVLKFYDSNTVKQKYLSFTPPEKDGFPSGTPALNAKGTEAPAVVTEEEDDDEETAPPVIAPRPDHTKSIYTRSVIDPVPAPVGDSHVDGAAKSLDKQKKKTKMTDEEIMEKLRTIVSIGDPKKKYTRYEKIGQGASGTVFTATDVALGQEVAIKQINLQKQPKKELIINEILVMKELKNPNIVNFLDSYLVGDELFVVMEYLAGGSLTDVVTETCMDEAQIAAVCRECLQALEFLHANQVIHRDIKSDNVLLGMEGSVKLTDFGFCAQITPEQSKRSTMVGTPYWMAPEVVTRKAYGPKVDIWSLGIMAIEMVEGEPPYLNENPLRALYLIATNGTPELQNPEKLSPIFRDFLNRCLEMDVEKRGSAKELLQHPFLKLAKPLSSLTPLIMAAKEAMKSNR

For `COC(=O)Nc1noc2cc(-c3c(-c4ccccn4)n[nH]c3C)ccc12`, the remaining at 0.5 h, 1 µM in data set [1] came to 87%. Further, the time of peak concentration (Tmax) in data set [2] stood at 1 h. In addition, the inhibition came to 40.7% in data set [3] and 0% in [5]. In data set [4], this molecule yielded a maximum concentration (Cmax) of 9.17 µg/mL. Also, the half-maximal inhibitory concentration (IC50) with HepG2 turned out to be 0.039 µM. Besides, the area under the curve (AUC) in data set [6] was determined as 36.2 µg·h/mL. Besides, in data set [7], the pH-dependent lipophilicity (logD) amounted to 2.5. The outcome in the data set on Mus musculus was Active.
Regarding `Cc1[nH]nc(C2CC2)c1-c1ccc2c(NC(=O)C3CC3)noc2c1`, the inhibition in data set [8] is 3%; in [9], 1.7%; in [10] it was 5.3%; in data set [11] it was -0.3%; in [12], -0.3%; in [13], 2.7%. Moreover, the inhibition in data set [14] is -7.3%; in data set [15], 6.7%; in [16] it was 2.7%; in data set [17] it was 6%. In the data set with HepG2, the 50% inhibitory concentration (IC50) worked out at 0.29 µM.
As for `Cc1n[nH]c(C)c1-c1ccc2c(NC(=O)c3ccc(N4CCN(C)CC4)cc3)n[nH]c2c1`, the inhibition is 1.3% in data set [18]; 8% in [19]; 5% in data set [20]; -2% in data set [21]; 6.3% in data set [22]; 2.3% in [23]. For the same molecule, the inhibition in data set [24] was 7%; in [25], 5%; in data set [26], 3.7%; in data set [27], 26%; in data set [28], 89%. Moreover, the remaining at 0.5 h, 1 µM in data set [1] turned out to be 80%. For the same molecule, the Tmax in [2] was 3.25 h. The molecule further yielded a Cmax in data set [4] of 0.92 µg/mL. Besides, the half-maximal inhibitory concentration (IC50) with HepG2 worked out at 0.23 µM. The AUC in [6] amounted to 2.55 µg·h/mL. Also, the log distribution coefficient (logD) in data set [7] stood at 2.4. Further, in the data set on Mus musculus, the result was Active.
